Results: ChEMBL document CHEMBL4251549, “Design, synthesis and biological evaluation of nitrogen-containing macrocyclic bisbibenzyl derivatives as potent anticancer agents by targeting the lysosome” (Eur J Med Chem, 2017)
pIC50: −log10 of the molar value. Blank lines part the entries; values can stand above or below the compound they belong to. Calls of active or inactive are those of the source. The rule behind the calls is not given here.

Assays:
A549 [1] = test: Antiproliferative activity in human A549 cells at 25 ug/ml after 60 hrs by […] based cellular impedance analysis; assay type: functional, cell-based
A549 [2] = test: Induction of apoptosis in human A549 cells assessed as necrotic cells at 50 ug/ml after 8 hrs by Annexin V-FITC/propidium iodide staining based flow cytometry (reference value: 0.06%); assay type: functional
In short: (§1)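 A549 seeded at 5 × 10^5 per well and exposed to varying concentrations for 8 h. Harvested, washed twice in ice-cold PBS (0.01 M, pH 7.2), spun 5 min at 200 g, then stained with Annexin V-FITC/PI. Analysed by flow cytometry: Annexin V+/PI− scored apoptotic, double-positive necrotic or late apoptotic. Mean ± SD of three independent experiments.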

A549 [3] = test: Induction of apoptosis in human A549 cells assessed as early apoptotic cells at 50 ug/ml after 8 hrs by Annexin V-FITC/propidium iodide staining based flow cytometry (reference value: 0.03%); assay type: functional; in short: as §1
A549 [4] = test: Induction of apoptosis in human A549 cells assessed as late apoptotic cells at 50 ug/ml after 8 hrs by Annexin V-FITC/propidium iodide staining based flow cytometry (reference value: 0.02%); assay type: functional; in short: as §1
A549 [5] = test: Antiproliferative activity in human A549 cells at 25 ug/ml up to 20 hrs by xCELLigence RTCA SP based cellular impedance analysis; assay type: functional, cell-based
In short: (§2)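 After compound treatment, A549 cells plated at 2000 cells/well on E-plates. Proliferation tracked over time as real-time cellular impedance on an xCELLigence RTCA DP instrument. Hydroxychloroquine was the positive control. Representative of three independent experiments.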

A549 [6] = test: Induction of apoptosis in human A549 cells assessed as late apoptotic cells at 1 uM after 8 hrs by Annexin V-FITC/propidium iodide staining based flow cytometry (reference value: 0.02%); assay type: functional; in short: as §1
MCF7 [7] = test: Potency index, ratio of ADR IC50 to compound IC50 for antiproliferative activity in human MCF7 cells; assay type: functional
A549 [8] = test: Induction of apoptosis in human A549 cells assessed as necrotic cells at 1 uM after 8 hrs by Annexin V-FITC/propidium iodide staining based flow cytometry (reference value: 0.06%); assay type: functional; in short: as §1
A549 [9] = test: Potency index, ratio of ADR IC50 to compound IC50 for antiproliferative activity in human A549 cells; assay type: functional
A549 [10] = test: Induction of apoptosis in human A549 cells assessed as cell shrinkage at 0.5 to 1 uM after 8 hrs by DAPI staining based fluorescence microscopic analysis; assay type: functional
In short: (§3)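 A549 seeded on glass coverslips at 5 × 10^4/mL and grown 24 h, then treated 8 h. Washed in cold PBS and fixed in cold methanol/acetone (1:1). Stained with DAPI ([…]) for 10 min at room temperature, washed with PBS/Triton X-100, mounted in PBS:glycerol 1:1. Nuclear morphology examined by fluorescence microscopy.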

A549 [11] = test: Induction of apoptosis in human A549 cells assessed as formation of granular apoptotic body at 0.5 to 1 uM after 8 hrs by DAPI staining based fluorescence microscopic analysis; assay type: functional, cell-based; in short: as §3
K562 [12] = test: Potency index, ratio of ADR IC50 to compound IC50 for antiproliferative activity in human K562 cells; assay type: functional
A549 [13] = test: Antiproliferative activity in human A549 cells after 48 hrs by MTT assay; assay type: functional, cell-based; conditions: A549, 48 h
In short: (§4)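 Cells exposed to compound for 48 h. Viability read by MTT, with absorbance of the solubilised MTT product at 570 nm. IC50 derived from at least three independent experiments.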

MCF7 [14] = test: Antiproliferative activity in human MCF7 cells after 48 hrs by MTT assay; assay type: functional, cell-based; conditions: MCF7, 48 h; in short: as §4
K562 [15] = test: Antiproliferative activity in human K562 cells after 48 hrs by MTT assay; assay type: functional, cell-based; conditions: K562, 48 h; in short: as §4
A549 [16] = test: Induction of apoptosis in human A549 cells assessed as early apoptotic cells at 1 uM after 8 hrs by Annexin V-FITC/propidium iodide staining based flow cytometry (reference value: 0.03%); assay type: functional; in short: as §1
A549 [17] = test: Induction of lysosomal rupture in human A549 cells 1 to 2 uM after 6 hrs by LysoTracker/AO dye based flow cytometric analysis; assay type: functional, cell-based
In short: (§5)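 A549 treated 6 h, then exposed to LysoTracker Red (50 nm) or acridine orange (5 mg/mL). Loss of lysosomal dye retention measured by flow cytometry on a FACSCalibur.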

A549 [18] = test: Induction of lysosomal rupture in human A549 cells 1 to 2 uM after 6 hrs by LysoTracker/AO dye based confocal microscopic analysis; assay type: functional, cell-based
In short: (§6)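 A549 treated 6 h, then loaded with LysoTracker Red (50 nm) or acridine orange (5 mg/mL). Lysosomal integrity imaged by confocal microscopy, with rupture scored as "pale cells" showing fewer dye-accumulating lysosomes.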

A549 [19] = test: Induction of apoptosis in human A549 cells assessed as cell shrinkage at 2 to 4 uM after 8 hrs by DAPI staining based fluorescence microscopic analysis; assay type: functional; in short: as §3
A549 [20] = test: Induction of lysosomal rupture in human A549 cells 2 to 4 uM after 6 hrs by LysoTracker/AO dye based flow cytometric analysis; assay type: functional, cell-based; in short: as §5
A549 [21] = test: Antiproliferative activity in human A549 cells at 1.5 to 3 uM after 60 hrs by xCELLigence RTCA SP based cellular impedance analysis; assay type: functional, cell-based; in short: as §2
A549 [22] = test: Antiproliferative activity in human A549 cells at 1.5 to 3 uM up to 20 hrs by xCELLigence RTCA SP based cellular impedance analysis; assay type: functional, cell-based; in short: as §2
A549 [23] = test: Induction of lysosomal rupture in human A549 cells 2 to 4 uM after 6 hrs by LysoTracker/AO dye based confocal microscopic analysis; assay type: functional, cell-based; in short: as §6
A549 [24] = test: Antiproliferative activity in human A549 cells at 1.5 to 3 uM up to 5 hrs by xCELLigence RTCA SP based cellular impedance analysis; assay type: functional, cell-based; in short: as §2

Compound: CCN(CCO)CCCC(C)Nc1ccnc2cc(Cl)ccc12 (configuration not stated) [HYDROXYCHLOROQUINE]
Activity (A549 [1]): Active
Activity (A549 [2]): 10.37%
Activity (A549 [3]): 2.96%
Activity (A549 [4]): 2.85%
Activity (A549 [5]): Active

pIC50 (A549 [13]): 6.29
pIC50 (MCF7 [14]): 6.64
pIC50 (K562 [15]): 6.72
Compound: CN(C)CCOc1ccc2cc1Oc1ccc(cc1)CCc1cccc(OCCN(C)C)c1-c1ccc(cc1OCCN(C)C)CC2
Activity (A549 [6]): 26.69%
Ratio IC50 (MCF7 [7]): 3 - 10
Activity (A549 [8]): 52.68%
Ratio IC50 (A549 [9]): 3 - 10
Activity (A549 [10]): Active
Activity (A549 [11]): Active
Ratio IC50 (K562 [12]): 3 - 10
Activity (A549 [16]): 0.55%
Activity (A549 [17]): Active
Activity (A549 [18]): Active

pIC50 (A549 [13]): 6.00
pIC50 (MCF7 [14]): 6.37
pIC50 (K562 [15]): 6.10
Compound: Oc1cc2ccc1-c1c(ccc(CN3CCCC3)c1O)CCc1ccc(cc1)Oc1cc(cc(CN3CCCC3)c1O)CC2
Activity (A549 [19]): Active
Activity (A549 [20]): Active
Activity (A549 [21]): Active
Activity (A549 [22]): Active
Activity (A549 [23]): Active
Activity (A549 [24]): Active
